Assay results as given in ChEMBL document CHEMBL2034936, “Discovery and extensive in vitro evaluations of NK-HDAC-1: a chiral histone deacetylase inhibitor as a promising lead” (J Med Chem, 2012).
Calls of active or inactive are those of the source. No cut-off for these calls is given here.

Columns and labels:
[1] = target: Histone deacetylase (Homo sapiens) (UniProt Q13547+O15379+Q9UBN7+Q92769+Q9UQL6+Q8WUI4+Q9BY41+Q96DB2+P56524+Q9UKV0+Q969S8); assay: Inhibition of HDAC in human MDA-MB-231 cells assessed as stimulation of histone H3 acetylation at 0.1 uM incubated for 24 hrs by Western blot; type: cell-based
How it was run: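 MDA-MB-231 cells in 35-mm dishes, dosed 24 h at graded concentrations, then trypsinized and PBS-washed. Lysed in RIPA (50 mM Tris-HCl pH 7.5, protease and phosphatase inhibitors) for 30 min at 4 °C, then cleared at 12,000g. Lysate, 60 μg protein by BCA, run on SDS-PAGE and PVDF. Blotted with anti-acetyl-histone H3 and HRP anti-rabbit, read by ECL.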

CCRF-CEM = assay: Growth inhibition of human CCRF-CEM cells after 72 hrs by MTS assay; type: functional
HL-60(TB) = assay: cells; type: functional; details: Homo sapiens, HL-60, 72 h
K562 = assay: cells; type: functional; details: Homo sapiens, K562, 72 h
MOLT-4 = assay: Growth inhibition of human MOLT4 cells after 72 hrs by MTS assay; type: functional; details: MOLT-4, 72 h
SR = assay: Growth inhibition of human SR cells after 72 hrs by MTS assay; type: functional
A549 = assay: cells; type: functional; details: Homo sapiens, A549, 72 h
HOP-92 = assay: cells; type: functional; details: Homo sapiens, HOP-92, 72 h
COLO 205 = assay: Growth inhibition of human COLO205 cells after 72 hrs by MTS assay; type: functional; details: COLO 205, 72 h
HCT-15 = assay: cells; type: functional; details: Homo sapiens, HCT-15, 72 h
IGROV-1 = assay: cells; type: functional; details: Homo sapiens, IGROV-1, 72 h
OVCAR-5 = assay: Growth inhibition of human OVCAR5 cells after 72 hrs by MTS assay; type: functional; details: OVCAR-5, 72 h
cells = type: functional; details: Homo sapiens, NCI/ADR-RES, 72 h
SF-268 = assay: cells; type: functional; details: Homo sapiens, SF-268, 72 h
SF-539 = assay: cells; type: functional; details: Homo sapiens, SF-539, 72 h
LOX IMVI = assay: cells; type: functional; details: Homo sapiens, 72 h
SK-MEL-28 = assay: cells; type: functional; details: Homo sapiens, SK-MEL-28, 72 h
A498 = assay: cells; type: functional; details: Homo sapiens, A498, 72 h
ACHN = assay: cells; type: functional; details: Homo sapiens, 72 h
TK-10 = assay: cells; type: functional; details: Homo sapiens, TK-10, 72 h
UO-31 = assay: cells; type: functional; details: Homo sapiens, UO-31, 72 h
MCF7 = assay: cells; type: functional; details: Homo sapiens, MCF7, 48 h
Cytochrome P450 3A4 = Cytochrome P450 3A4 (Homo sapiens, UniProt P08684); assay: Inhibition of human CYP3A4; type: ADME
[2] = Efflux ratio, ratio of apparent permeability from basolateral to apical side over apparent permeability from apical to basolateral side in human Caco2 cells at 10 uM; type: ADME, cell-based; details: Caco-2
How it was run: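 Caco-2 monolayers, test compound at 10 μM. Apparent permeability measured in both directions, apical to basolateral and basolateral to apical. Efflux ratio = P_app B to A / P_app A to B. Run by a contract lab following published methods. Mean of three independent triplicate experiments.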

Sequence of Cytochrome P450 3A4 (P08684 whole entry): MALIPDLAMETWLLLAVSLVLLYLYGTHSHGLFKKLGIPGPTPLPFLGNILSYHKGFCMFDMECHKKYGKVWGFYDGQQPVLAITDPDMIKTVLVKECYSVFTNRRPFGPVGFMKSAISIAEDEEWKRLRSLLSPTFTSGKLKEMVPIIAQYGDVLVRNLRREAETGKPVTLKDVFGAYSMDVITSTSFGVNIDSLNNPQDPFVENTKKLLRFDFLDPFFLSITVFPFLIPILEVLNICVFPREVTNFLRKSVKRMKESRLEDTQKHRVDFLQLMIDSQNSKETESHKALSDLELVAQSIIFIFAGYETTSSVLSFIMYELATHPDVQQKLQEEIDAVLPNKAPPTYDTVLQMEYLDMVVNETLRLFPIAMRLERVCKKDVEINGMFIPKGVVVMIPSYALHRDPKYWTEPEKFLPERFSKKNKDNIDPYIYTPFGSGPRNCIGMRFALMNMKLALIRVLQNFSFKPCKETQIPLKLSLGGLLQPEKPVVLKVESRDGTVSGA

With CC(C)[C@@H](c1nc2ccccc2o1)n1cc(/C=C/C(=O)NO)nn1 the inhibition [1] was “Active”, the GI50 (CCRF-CEM) was 110 nM and the GI50 (HL-60(TB)) was 190 nM. It also gave a GI50 (K562) of 88 nM, a GI50 (MOLT-4) of 72 nM and a GI50 (SR) of 90 nM. It also gave a GI50 (A549) of 160 nM, a GI50 (HOP-92) of 10 nM and a GI50 (COLO 205) of 140 nM. It also gave a GI50 (HCT-15) of 470 nM, a GI50 (IGROV-1) of 56 nM and a GI50 (OVCAR-5) of 140 nM. It also gave a GI50 (cells) of 27 nM, a GI50 (SF-268) of 330 nM and a GI50 (SF-539) of 240 nM. For the same molecule, the GI50 (LOX IMVI) was 44 nM, the GI50 (SK-MEL-28) was 220 nM and the GI50 (A498) was 180 nM. It also gave a GI50 (ACHN) of 210 nM, a GI50 (TK-10) of 44 nM and a GI50 (UO-31) of 60 nM. The GI50 (MCF7) was 180 nM, the INH (Cytochrome P450 3A4) was 31.9 µM and the efflux ratio at 10 µM [2] was 1.15.
